Consider 2 compounds from PMC11609979 (Chemical Science, 2024).

In data set [1] the test system is A549 cells. In words: Seahorse MitoStress Test. The data set is classed as cell-based. Particulars: for Lowest concentration for inhibition of OCR, Dark: 1 h incubation, no irradiation. The procedure, abridged:
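OCR/ECAR were measured by extracellular flux with sequential oligomycin, FCCP, then rotenone/antimycin A. Basal, maximal and non-mitochondrial respiration were derived. OCR IC50 was taken from maximal respiration. The phenotype map plots basal versus stressed states.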

Data set [2] concerns A549 cells. The data set can be described thus: Seahorse Glycolytic Rate Test. It counts as cell-based. Particulars: irradiation with red light 660 nm. In a few lines:
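A549 cells were incubated 1 h with test compound, kept dark or irradiated. Irradiation used indigo 450 nm light (485 mW cm^-2) or red 660 nm light (16 mW cm^-2). Concentrations were chosen from light/dark cytotoxicity to keep cells viable. Glycolysis was blocked by 2-deoxyglucose injection, then non-glycolytic acidification was measured. Mitochondrial acidification was also read out.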

In data set [3] the test system is A549 cells. The data set can be described thus: Cell cytotoxicity. It counts as cell-based. Particulars: Homo sapiens, A549, 72 h, read-out: IC50 (±St. Dev.) Light. In a few lines: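 A549 cells were exposed to test compound and viability was read 72 h after treatment. Dark samples were protected from light. IC50 was taken from dose–response curves, n = 3.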
For data set [4] the following is noted: cited from earlier work.

Where only a bound is given, the exact number is not on record here.

As to `N.N.[Cl][Pt][Cl]` [Cisplatin], in data set [1] (A549 cells), the “Lowest concentration for inhibition of OCR, Dark” value is more than 20 µM.

`CCCCCCOC(C)c1c(C)c2cc3nc(c4c5[nH]c(cc6nc(cc1[nH]2)C(C)=C6CC)c(C)c5C(=O)C4)[C@@H](CCC(=O)O)[C@@H]3C` (stereo partly shown) [HPPH, 2-(1-hexyloxyethyl)-2-devinylpyropheophorbide-a]: in data set [2], the “Concentration with PER showing no glycolytic activity” value was found to be 10 µM. In addition, the IC50 in data set [3] worked out at 3.7 µM; in data set [1] (Homo sapiens, A549, read-out: OCR IC50 (from maximal respiration dose-response)), 1.2 µM. In data set [1] (A549 cells, 1 h, dark, Fig. 3A and C), the “Cellular respiration in the absence of light” value is listed as “unaffected”. Also, in data set [1] (A549 cells), the “Lowest concentration for inhibition of OCR, Dark” value is 3 µM. In addition, the “Cellular respiration following irradiation” value in data set [1] (A549 cells, indigo light for 3, red light (660 nm) for HPPH, Fig. 3B and D) was “marked concentration-dependent decrease”. The “Fold lower than the IC50 for cytotoxicity (quiescent phenotype concentration)” value in data set [1] (A549 cells, red light) amounted to 10 fold. In data set [1] (A549 cells, red light, Fig. S10), the “Concentration inducing the quiescent phenotype” value was 0.37 µM. Besides, the “log P” value in data set [4] is listed as approximately 6.0.
